From ChEMBL document CHEMBL3244396, “Synthesis and antileukemic activity of 5-substituted 2,3-dihydro-6,7-bis(hydroxymethyl)-1H-pyrrolizine diesters” (J Med Chem, 1977)
In brackets after ≈: the same amount, converted by molar mass.

Experiments:
P388 [1] = assay: Antitumor activity against mouse P388 cells allografted in male CDF1 mouse assessed as change in body weight at 100 mg/kg, ip administered daily for 9 days as Klucel suspension starting 24 hrs after tumor inoculation; type: functional; settings: route intraperitoneal
How it was run: (§1)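 Ascitic fluid carrying P388 cells was inoculated ip. Compound was given ip in nine daily doses, starting 24 h after inoculation, in Klucel (hydroxypropylcellulose) suspension or in saline with Tween-80. Body-weight difference (treated minus control) was recorded on day 5. Survival was scored as %T/C of median survival time, and 30-day survival counted as cure.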

L1210 [2] = assay: Antileukemic activity against mouse L1210 cells allografted in female CDF1 mouse assessed as change in body weight at 3.13 mg/kg, ip administered daily for 9 days as Klucel suspension starting 24 hrs after tumor inoculation; type: functional; settings: route intraperitoneal
How it was run: (§2)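 Ascitic fluid carrying L1210 cells was inoculated ip. Compound was given ip as a Klucel (hydroxypropylcellulose) suspension in nine daily doses, starting 24 h after inoculation. Body-weight difference (treated minus control) was recorded on day 5. Survival was scored as %T/C of mean survival time.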

P388 [3] = assay: Antitumor activity against mouse P388 cells allografted in male CDF1 mouse assessed as change in body weight at 25 mg/kg, ip administered daily for 9 days as Klucel suspension starting 24 hrs after tumor inoculation; type: functional; settings: route intraperitoneal; how it was run: as §1
P388 [4] = assay: Antitumor activity against mouse P388 cells allografted in female BDF1 mouse assessed as disease cures by measuring 30-days host survival at 1.56 mg/kg, ip administered daily for 9 days as Klucel suspension starting 24 hrs after tumor inoculation relative to control; type: functional; settings: route intraperitoneal
How it was run: (§3)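 P388 leukemia given as an ascitic fluid cell inoculum, ip, to mice of the strain and sex in each line. Nine daily ip doses were given in a Klucel (hydroxypropylcellulose) suspension, starting 24 h after inoculation. Read-out is median survival time as %T/C, with >125 taken as significant; a "cure" means 30-day survival.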

P388 [5] = assay: Antitumor activity against mouse P388 cells allografted in female CDF1 mouse assessed as change in body weight at 12.5 mg/kg, ip administered daily for 9 days as Klucel suspension starting 24 hrs after tumor inoculation; type: functional; settings: route intraperitoneal; how it was run: as §1
P388 [6] = assay: Antitumor activity against mouse P388 cells allografted in female BDF1 mouse assessed as disease cures by measuring 30-days host survival at 0.78 mg/kg, ip administered daily for 9 days as Klucel suspension starting 24 hrs after tumor inoculation relative to control; type: functional; settings: route intraperitoneal; how it was run: as §3
Mus musculus [7] = assay: Toxicity in female CDF1 mouse allografted with mouse L1210 cells assessed as animal survival at 3.13 mg/kg, ip administered daily for 9 days as Klucel suspension starting 24 hrs after tumor inoculation measured on fifth day; type: organism-based; design: dose 3.13 mg/kg, route intraperitoneal; settings: in vivo
How it was run: (§4)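 L1210 leukemia passaged as ascitic fluid and inoculated ip. Test agent given ip as a Klucel (hydroxypropylcellulose) suspension, nine daily doses starting 24 h after tumor inoculation. Acute toxicity read as toxicity-day survivors per group (out of 6), recorded on day 5. Animal weight difference T − C was also recorded. Follows NCI screening protocols.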

P388 [8] = assay: Antitumor activity against mouse P388 cells allografted in male CDF1 mouse assessed as change in body weight at 200 mg/kg, ip administered daily for 9 days as Klucel suspension starting 24 hrs after tumor inoculation; type: functional; settings: route intraperitoneal; how it was run: as §1
Mus musculus [9] = assay: Toxicity in female CDF1 mouse allografted with mouse P388 cells assessed as animal survival at 6.25 mg/kg, ip administered daily for 9 days as Klucel suspension starting 24 hrs after tumor inoculation; type: organism-based; design: dose 6.25 mg/kg, route intraperitoneal; settings: in vivo
How it was run: (§5)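 P-388 leukemia ascitic fluid inoculated ip. Compound given ip as a suspension in Klucel (hydroxypropylcellulose), once daily for nine doses beginning 24 h post-inoculation. Acute toxicity assessed as toxicity-day survivors per group. Survival was followed up to 30 days, with 30-day survival counted as "cure". Follows NCI screening protocols.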

Mus musculus [10] = assay: Toxicity in female CDF1 mouse allografted with mouse L1210 cells assessed as animal survival at 6.25 mg/kg, ip administered daily for 9 days as Klucel suspension starting 24 hrs after tumor inoculation measured on fifth day; type: organism-based; design: dose 6.25 mg/kg, route intraperitoneal; settings: in vivo; how it was run: as §4
L1210 [11] = assay: Antileukemic activity against mouse L1210 cells allografted in female CDF1 mouse assessed as change in body weight at 12.5 mg/kg, ip administered daily for 9 days as Klucel suspension starting 24 hrs after tumor inoculation; type: functional; settings: route intraperitoneal; how it was run: as §2
Mus musculus [12] = assay: Toxicity in male CDF1 mouse allografted with mouse P388 cells assessed as animal survival at 100 mg/kg, ip administered daily for 9 days as Klucel suspension starting 24 hrs after tumor inoculation; type: organism-based; design: dose 100 mg/kg, route intraperitoneal; settings: in vivo; how it was run: as §5
L1210 [13] = assay: Antileukemic activity against mouse L1210 cells allografted in female CDF1 mouse assessed as host mean survival time at 12.5 mg/kg, ip administered daily for 9 days as Klucel suspension starting 24 hrs after tumor inoculation relative to control; type: functional; settings: route intraperitoneal
How it was run: (§6)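 L1210 leukemia given as an ascitic fluid cell inoculum, ip, to mice of the strain and sex in each line. Test material was given ip for nine daily doses starting 24 h after inoculation, in a Klucel (hydroxypropylcellulose) suspension. Read-out is mean survival time as %T/C versus controls, with >125 taken as significant.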

P388 [14] = assay: Antitumor activity against mouse P388 cells allografted in male CDF1 mouse assessed as change in body weight at 50 mg/kg, ip administered daily for 9 days as Klucel suspension starting 24 hrs after tumor inoculation; type: functional; settings: route intraperitoneal; how it was run: as §1
Mus musculus [15] = assay: Toxicity in female BDF1 mouse allografted with mouse P388 cells assessed as animal survival at 0.78 mg/kg, ip administered daily for 9 days as Klucel suspension starting 24 hrs after tumor inoculation; type: organism-based; design: dose 0.78 mg/kg, route intraperitoneal; settings: in vivo; how it was run: as §5
Mus musculus [16] = assay: Toxicity in female CDF1 mouse allografted with mouse P388 cells assessed as animal survival at 12.5 mg/kg, ip administered daily for 9 days as Klucel suspension starting 24 hrs after tumor inoculation; type: organism-based; design: dose 12.5 mg/kg, route intraperitoneal; settings: in vivo; how it was run: as §5
P388 [17] = assay: Antitumor activity against mouse P388 cells allografted in female CDF1 mouse assessed as disease cures by measuring 30-days host survival at 6.25 mg/kg, ip administered daily for 9 days as Klucel suspension starting 24 hrs after tumor inoculation relative to control; type: functional; settings: route intraperitoneal; how it was run: as §3
Mus musculus [18] = assay: Toxicity in female CDF1 mouse allografted with mouse P388 cells assessed as animal survival at 3.13 mg/kg, ip administered daily for 9 days as Klucel suspension starting 24 hrs after tumor inoculation; type: organism-based; design: dose 3.13 mg/kg, route intraperitoneal; settings: in vivo; how it was run: as §5
L1210 [19] = assay: Antileukemic activity against mouse L1210 cells allografted in female CDF1 mouse assessed as host mean survival time at 6.25 mg/kg, ip administered daily for 9 days as Klucel suspension starting 24 hrs after tumor inoculation relative to control; type: functional; settings: route intraperitoneal; how it was run: as §6
P388 [20] = assay: Antitumor activity against mouse P388 cells allografted in female BDF1 mouse assessed as change in body weight at 0.78 mg/kg, ip administered daily for 9 days as Klucel suspension starting 24 hrs after tumor inoculation; type: functional; settings: route intraperitoneal; how it was run: as §1
[21] = Cytotoxicity against human 9KB cells treated as ethanol solution; type: functional; settings: read-out: ED50 (the source's name)
How it was run: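 Compound applied as an ethanol solution; activity read out as ED50 under the general screening protocol.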

L1210 [22] = assay: Antileukemic activity against mouse L1210 cells allografted in female CDF1 mouse assessed as change in body weight at 6.25 mg/kg, ip administered daily for 9 days as Klucel suspension starting 24 hrs after tumor inoculation; type: functional; settings: route intraperitoneal; how it was run: as §2
L1210 [23] = assay: Antileukemic activity against mouse L1210 cells allografted in female CDF1 mouse assessed as host mean survival time at 3.13 mg/kg, ip administered daily for 9 days as Klucel suspension starting 24 hrs after tumor inoculation relative to control; type: functional; settings: route intraperitoneal; how it was run: as §6
P388 [24] = assay: Antitumor activity against mouse P388 cells allografted in female CDF1 mouse assessed as disease cures by measuring 30-days host survival at 3.13 mg/kg, ip administered daily for 9 days as Klucel suspension starting 24 hrs after tumor inoculation relative to control; type: functional; settings: route intraperitoneal; how it was run: as §3
P388 [25] = assay: Antitumor activity against mouse P388 cells allografted in female CDF1 mouse assessed as change in body weight at 6.25 mg/kg, ip administered daily for 9 days as Klucel suspension starting 24 hrs after tumor inoculation; type: functional; settings: route intraperitoneal; how it was run: as §1
P388 [26] = assay: Antitumor activity against mouse P388 cells allografted in female BDF1 mouse assessed as change in body weight at 1.56 mg/kg, ip administered daily for 9 days as Klucel suspension starting 24 hrs after tumor inoculation; type: functional; settings: route intraperitoneal; how it was run: as §1
Mus musculus [27] = assay: Toxicity in male CDF1 mouse allografted with mouse P388 cells assessed as animal survival at 200 mg/kg, ip administered daily for 9 days as Klucel suspension starting 24 hrs after tumor inoculation; type: organism-based; design: dose 200 mg/kg, route intraperitoneal; settings: in vivo; how it was run: as §5
P388 [28] = assay: Antitumor activity against mouse P388 cells allografted in female CDF1 mouse assessed as disease cures by measuring 30-days host survival at 12.5 mg/kg, ip administered daily for 9 days as Klucel suspension starting 24 hrs after tumor inoculation relative to control; type: functional; settings: route intraperitoneal; how it was run: as §3
P388 [29] = assay: Antitumor activity against mouse P388 cells allografted in male CDF1 mouse assessed as disease cures by measuring 30-days host survival at 50 mg/kg, ip administered daily for 9 days as Klucel suspension starting 24 hrs after tumor inoculation relative to control; type: functional; settings: route intraperitoneal; how it was run: as §3
P388 [30] = assay: Antitumor activity against mouse P388 cells allografted in female CDF1 mouse assessed as change in body weight at 3.13 mg/kg, ip administered daily for 9 days as Klucel suspension starting 24 hrs after tumor inoculation; type: functional; settings: route intraperitoneal; how it was run: as §1
Mus musculus [31] = assay: Toxicity in female BDF1 mouse allografted with mouse P388 cells assessed as animal survival at 1.56 mg/kg, ip administered daily for 9 days as Klucel suspension starting 24 hrs after tumor inoculation; type: organism-based; design: dose 1.56 mg/kg, route intraperitoneal; settings: in vivo; how it was run: as §5

Structure (SMILES): CNC(=O)OCc1c(COC(=O)NC)c(-c2ccc(F)cc2)n2c1CCC2
- Activity (P388 [1]): -1.5 g
- Activity (L1210 [2]): 1.1 g
- Activity (P388 [3]): -2 g
- T/C (P388 [4]): 122%
- Activity (P388 [5]): -3.3 g
- T/C (P388 [6]): 146%
- Activity (Mus musculus [7]): Non-toxic
- Activity (P388 [8]): -1.5 g
- Activity (Mus musculus [9]): Non-toxic
- Activity (Mus musculus [10]): Non-toxic
- Activity (L1210 [11]): 0.1 g
- Activity (Mus musculus [12]): Toxic
- T/C (L1210 [13]): 118%
- Activity (P388 [14]): -3.4 g
- Activity (Mus musculus [15]): Non-toxic
- Activity (Mus musculus [16]): Non-toxic
- T/C (P388 [17]): 145%
- Activity (Mus musculus [18]): Non-toxic
- T/C (L1210 [19]): 107%
- Activity (P388 [20]): 0.9 g
- EC50 [21]: 0.22 mg/L (≈ 0.586 µM)
- Activity (L1210 [22]): 0.1 g
- T/C (L1210 [23]): 115%
- T/C (P388 [24]): 171%
- Activity (P388 [25]): -1 g
- Activity (P388 [26]): 0 g
- Activity (Mus musculus [27]): Toxic
- T/C (P388 [28]): 153%
- T/C (P388 [29]): 48%
- Activity (P388 [30]): -0.3 g
- Activity (Mus musculus [31]): Non-toxic
